Results: ChEMBL document CHEMBL1944602, “Synthesis and biological characterisation of sirtuin inhibitors based on the tenovins” (Bioorg Med Chem, 2012)
Converted amounts (≈) assume the structure as drawn. The source made the active and inactive calls. No cut-off for these calls is given here.

Experiments:
[1] = target: T1, NAD-dependent protein deacetylase sirtuin-1 (Homo sapiens) (UniProt Q96EB6); assay: Inhibition of SirT1 in human ARN8 cells assessed as p53 activation at 5 uM by beta-galactosidase reporter gene assay relative to control; format: cell-based
T1 sequence (whole entry): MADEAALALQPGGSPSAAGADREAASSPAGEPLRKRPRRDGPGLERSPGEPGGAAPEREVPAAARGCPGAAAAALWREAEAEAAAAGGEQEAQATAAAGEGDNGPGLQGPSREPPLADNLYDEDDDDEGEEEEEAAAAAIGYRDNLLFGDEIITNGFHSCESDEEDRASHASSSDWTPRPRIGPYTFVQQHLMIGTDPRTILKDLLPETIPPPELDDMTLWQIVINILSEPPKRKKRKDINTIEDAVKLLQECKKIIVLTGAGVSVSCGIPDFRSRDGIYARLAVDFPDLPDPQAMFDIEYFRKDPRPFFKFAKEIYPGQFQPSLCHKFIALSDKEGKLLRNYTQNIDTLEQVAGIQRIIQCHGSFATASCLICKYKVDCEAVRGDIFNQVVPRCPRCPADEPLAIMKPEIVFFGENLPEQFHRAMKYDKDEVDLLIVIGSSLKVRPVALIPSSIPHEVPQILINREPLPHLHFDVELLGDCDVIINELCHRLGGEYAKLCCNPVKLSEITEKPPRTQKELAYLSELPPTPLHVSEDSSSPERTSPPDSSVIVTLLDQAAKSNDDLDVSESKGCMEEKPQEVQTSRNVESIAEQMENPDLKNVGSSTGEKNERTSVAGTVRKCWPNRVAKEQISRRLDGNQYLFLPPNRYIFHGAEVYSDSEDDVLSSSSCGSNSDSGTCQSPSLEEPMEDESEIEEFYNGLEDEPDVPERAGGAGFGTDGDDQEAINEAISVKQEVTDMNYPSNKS
In short: (§1)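 p53-dependent transcription measured with a beta-galactosidase reporter in ARN8 cells, run in triplicate. Read-out is the ratio of signal in treated cells to DMSO-control cells, given to 2 significant figures; a positive or negative activity call is also recorded.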

[2] = target: T1, NAD-dependent protein deacetylase sirtuin-1 (Homo sapiens); assay: Inhibition of SirT1 in human ARN8 cells assessed as p53 activation at 20 uM by beta-galactosidase reporter gene assay relative to control; format: cell-based; in short: as §1
[3] = target: T2, NAD-dependent protein deacetylase sirtuin-2 (Homo sapiens, UniProt Q8IXJ6); assay: Inhibition of recombinant human SitT2 by Fluor de Lys fluorescence assay
T2 sequence (Q8IXJ6 whole entry): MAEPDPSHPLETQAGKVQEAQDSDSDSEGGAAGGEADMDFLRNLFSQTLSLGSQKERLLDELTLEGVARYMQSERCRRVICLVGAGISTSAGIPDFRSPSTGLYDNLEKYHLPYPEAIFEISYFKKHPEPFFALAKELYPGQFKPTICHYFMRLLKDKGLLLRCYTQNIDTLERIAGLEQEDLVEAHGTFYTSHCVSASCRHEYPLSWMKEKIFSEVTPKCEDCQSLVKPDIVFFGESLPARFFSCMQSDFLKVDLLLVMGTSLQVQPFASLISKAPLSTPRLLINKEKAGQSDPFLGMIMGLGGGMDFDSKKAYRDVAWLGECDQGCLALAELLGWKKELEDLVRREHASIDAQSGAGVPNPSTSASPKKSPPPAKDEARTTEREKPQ

[4] = target: T1, NAD-dependent protein deacetylase sirtuin-1 (Homo sapiens); assay: Inhibition of SirT1 in human ARN8 cells assessed as p53 activation at 10 uM by beta-galactosidase reporter gene assay relative to control; format: cell-based; in short: as §1
[5] = target: T3, NAD-dependent protein deacetylase sirtuin-1 (Homo sapiens, UniProt Q96EB6); assay: Inhibition of recombinant human SitT1 by Fluor de Lys fluorescence assay
T3 sequence (Q96EB6 whole entry): T1 sequence (whole entry)

[6] = target: T1, NAD-dependent protein deacetylase sirtuin-1 (Homo sapiens); assay: Inhibition of recombinant human SitT1 at 60 uM by Fluor de Lys fluorescence assay
In short: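 Human recombinant SirT1 deacetylation measured with the Fluor de Lys fluorescence kit at a fixed 60 µM inhibitor. Tested on two separate occasions; percent inhibition reported as a mean weighted to the standard error.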

[7] = target: T1, NAD-dependent protein deacetylase sirtuin-1 (Homo sapiens); assay: Inhibition of SirT1 in human ARN8 cells assessed as p53 activation at 5 uM by beta-galactosidase reporter gene assay; format: cell-based; in short: as §1
[8] = target: T1, NAD-dependent protein deacetylase sirtuin-1 (Homo sapiens); assay: Inhibition of SirT1 in human ARN8 cells assessed as p53 activation at 10 uM by beta-galactosidase reporter gene assay; format: cell-based; in short: as §1
[9] = target: T1, NAD-dependent protein deacetylase sirtuin-1 (Homo sapiens); assay: Inhibition of SirT1 in human ARN8 cells assessed as p53 activation at 20 uM by beta-galactosidase reporter gene assay; format: cell-based; in short: as §1
[10] = target: T1, NAD-dependent protein deacetylase sirtuin-1 (Homo sapiens); assay: Inhibition of SirT1 assessed as increase in p53 expression in human MCF7 cells at 10 uM after 6 hrs by Western blotting; format: cell-based
In short: (§2)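 MCF-7 cells grown in DMEM with 10% FCS and gentamycin, seeded at 2 × 10⁵ per well on collagen-coated plates and incubated 42 h at 37 °C in 5% CO2. Compound in DMSO was added for 6 h. Lysis in LDS buffer, protein equalised by BCA, 4–12% bis-tris SDS-PAGE, PVDF blot. Total p53 detected with DO.1, PCNA as loading control, ECL detection. Scored semi-quantitatively against untreated level.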

[11] = target: T1, NAD-dependent protein deacetylase sirtuin-1 (Homo sapiens); assay: Inhibition of SirT1 assessed as increase in p53 expression in human MCF7 cells at 5 uM after 6 hrs by Western blotting; format: cell-based; in short: as §2
[12] = target: T1, NAD-dependent protein deacetylase sirtuin-1 (Homo sapiens); assay: Inhibition of SirT1 assessed as increase in p53 expression in human MCF7 cells at 2 uM after 6 hrs by Western blotting; format: cell-based; in short: as §2
[13] = Solubility of the compound in water by UV spectrophotometry; format: physicochemical
In short: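 Extinction coefficient from absorbance at 273 nm of a 7-point 2-fold dilution series in acetonitrile; DMSO used first where needed. Coefficient taken from the slope of absorbance against molar concentration. Used to find the actual concentration of a nominal 100 µM aqueous solution made from 40 mM DMSO stock.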

fold change (FC) [1]	fold change (FC) [2]	IC50 [3]	fold change (FC) [4]	IC50 [5]	inhibition [6]	inhibition [7]	inhibition [8]	inhibition [9]	inhibition [10]	inhibition [11]	inhibition [12]	solubility [13]	Structure (SMILES)
1	1.01	55 µM	1.1	> 90 µM	13.5%	inactive	inactive	inactive	–	–	–	–	CN(C)CCCCC(=O)Nc1ccc(NC(=S)NC(=O)c2ccc(Br)cc2)cc1
–	–	–	–	–	6.6%	–	–	–	inactive	inactive	inactive	–	CN(C)CCCCC(=O)Nc1ccc(N(C)C(=S)NC(=O)c2ccc(C(C)(C)C)cc2)cc1
6.9	6.5	88.4 µM	7.3	21.7 µM	93.6%	Active	Active	Active	–	–	–	–	CN(C)CCCCC(=O)Nc1ccc(NC(=O)NC(=O)c2ccc(C(C)(C)C)cc2)cc1
1	2.4	7.85 µM	1.5	60.2 µM	50.9%	inactive	Active	Active	–	–	–	–	CCCc1ccc(C(=O)NC(=S)Nc2ccc(NC(=O)CCCCN(C)C)cc2)cc1
0.99	0.84	42.5 µM	0.98	> 90 µM	9.9%	inactive	inactive	inactive	–	–	–	–	Cc1ccccc1C(=O)NC(=S)Nc1ccc(NC(=O)CCCCN(C)C)cc1
–	–	–	–	–	–	–	–	–	Active	Active	Active	0.12 µg/mL (≈ 0.325 µM)	CC(=O)Nc1ccc(NC(=S)NC(=O)c2ccc(C(C)(C)C)cc2)cc1
1.04	0.97	–	1.1	–	8.1%	inactive	inactive	inactive	–	–	–	–	CN(C)CCCCC(=O)Nc1ccc(NC(=S)NC(=O)c2ccc(Cl)c(Cl)c2)cc1
1.1	0.92	> 90 µM	0.97	> 90 µM	3.5%	inactive	inactive	inactive	–	–	–	–	CN(C)CCCCC(=O)Nc1ccc(NC(=S)NC(=O)c2ccccc2)cc1
–	–	21.3 µM	–	–	96.2%	–	–	–	Active	Active	Active	> 0.97 µg/mL	CN(C)CCCCCC(=O)Nc1ccc(NC(=S)NC(=O)c2ccc(C(C)(C)C)cc2)cc1.Cl
1.1	1.2	–	1.2	–	70.5%	inactive	inactive	–	–	–	–	–	CN(C)CCCCC(=O)Nc1ccc(NC(=S)NC(=O)c2cccc(Br)c2)cc1
1.2	1.1	> 90 µM	1.1	> 90 µM	47.3%	inactive	inactive	inactive	–	–	–	–	Cc1ccc(C(=O)NC(=S)Nc2ccc(NC(=O)CCCCN(C)C)cc2)cc1
0.94	0.89	> 90 µM	0.89	> 90 µM	5.2%	inactive	inactive	inactive	–	–	–	–	Cc1cccc(C(=O)NC(=S)Nc2ccc(NC(=O)CCCCN(C)C)cc2)c1

Further lines, the compound ahead of its results:

Structure (SMILES)	fold change (FC) [1]	fold change (FC) [2]	IC50 [3]	fold change (FC) [4]	IC50 [5]	inhibition [6]	inhibition [7]	inhibition [8]	inhibition [9]	inhibition [10]	inhibition [11]	inhibition [12]	solubility [13]
CCCCCc1ccc(C(=O)NC(=S)Nc2ccc(NC(=O)CCCCN(C)C)cc2)cc1	1.1	1.2	5.6 µM	1.1	36.7 µM	73.2%	inactive	inactive	–	–	–	–	–
CN(C)CCCCC(=O)Nc1ccc(NC(=S)NC(=O)c2ccccc2Cl)cc1	1.2	1.2	> 90 µM	1.1	> 90 µM	29.3%	inactive	inactive	inactive	–	–	–	–
CN(C)CCCCC(=O)Nc1ccc(NC(=S)NC(=O)c2cccc(Cl)c2)cc1	1.1	1	–	1.1	–	29.2%	inactive	inactive	inactive	–	–	–	–
CN(C)CCCCC(=O)Nc1ccc(NC(=S)NC(=O)c2ccc(Cl)cc2)cc1	1.1	1.01	> 90 µM	1.2	> 90 µM	53.4%	inactive	inactive	inactive	–	–	–	–
CN(C)CCCCCCCC(=O)Nc1ccc(NC(=S)NC(=O)c2ccc(C(C)(C)C)cc2)cc1.Cl	–	–	41.7 µM	–	–	70.9%	–	–	–	Active	Active	Active	> 1.01 µg/mL
COc1ccc(C(=O)NC(=S)Nc2ccc(NC(=O)CCCCN(C)C)cc2)cc1	1	1.12	50.6 µM	1.1	> 90 µM	48.5%	inactive	inactive	inactive	–	–	–	–
CN(C)CCCCNC(=O)c1ccc(NC(=S)NC(=O)c2ccc(C(C)(C)C)cc2)cc1	–	5.5	12.4 µM	3.9	17.9 µM	72.5%	–	Active	Active	–	–	–	–
CN(C)CCCCC(=O)Nc1ccc(NC(=S)NC(=O)c2ccc(C(C)(C)C)c(Br)c2)cc1	1.1	1.4	–	1.1	–	93.5%	inactive	inactive	Active	–	–	–	–
CC(C)c1ccc(C(=O)NC(=S)Nc2ccc(NC(=O)CCCCN(C)C)cc2)cc1	8.7	12	5.71 µM	11.1	42.7 µM	52.9%	Active	Active	Active	–	–	–	–
COc1cccc(C(=O)NC(=S)Nc2ccc(NC(=O)CCCCN(C)C)cc2)c1	1.1	1.2	–	1.1	–	25.3%	inactive	inactive	inactive	–	–	–	–
